Source: PubChem BioAssay
Sampled rows, rich in hits. Any-hit rate of the full collection: about 2.8%.
NPY-Y2 antag = blocks the human neuropeptide Y Y2 receptor; NPY-Y2 expressing cells, antagonist mode; inhibition, % at 2.7 µM; actives 0.99% (n = 140,000); AID 793; P49146;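 note: 0% = vehicle with agonist challenge and 100% = reference antagonist with challenge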
Target sequence (P49146 whole entry, looked up): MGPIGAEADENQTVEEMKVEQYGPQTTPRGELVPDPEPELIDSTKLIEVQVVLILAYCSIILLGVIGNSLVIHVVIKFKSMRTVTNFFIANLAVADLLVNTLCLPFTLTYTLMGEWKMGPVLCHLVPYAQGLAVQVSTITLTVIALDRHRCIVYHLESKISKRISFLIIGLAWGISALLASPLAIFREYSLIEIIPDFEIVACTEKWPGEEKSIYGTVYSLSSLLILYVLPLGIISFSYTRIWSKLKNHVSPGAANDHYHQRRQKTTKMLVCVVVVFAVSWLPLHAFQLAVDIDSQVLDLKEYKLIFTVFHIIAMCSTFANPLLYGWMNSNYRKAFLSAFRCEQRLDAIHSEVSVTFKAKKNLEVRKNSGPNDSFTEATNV
PGE2 EP2 inh = EP2 receptor (human) inhibition. P43116. C6 glioma cells expressing human EP2, cAMP TR-FRET; cells stimulated with saturating PGE2. inhibition, % at 25 µM. actives 0.52% (n = 260,000);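 active = percent inhibition above 40 after rounding to a whole number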;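 note: rat C6 glioma host cells with rolipram phosphodiesterase inhibitor present; the protocol text gives 20 µM as final concentration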
Target sequence (P43116 whole entry, looked up): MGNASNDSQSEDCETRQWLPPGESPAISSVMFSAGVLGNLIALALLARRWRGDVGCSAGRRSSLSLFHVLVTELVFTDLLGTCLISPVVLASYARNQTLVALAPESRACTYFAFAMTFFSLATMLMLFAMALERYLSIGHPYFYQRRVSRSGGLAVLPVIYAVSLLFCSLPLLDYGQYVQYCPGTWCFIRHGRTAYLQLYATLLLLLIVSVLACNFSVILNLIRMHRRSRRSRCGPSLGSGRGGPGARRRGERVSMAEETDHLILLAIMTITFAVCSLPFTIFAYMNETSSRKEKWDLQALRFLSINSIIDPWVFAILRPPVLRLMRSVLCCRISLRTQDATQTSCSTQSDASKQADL
EP2 mod = modulates human prostaglandin E2 receptor EP2 signaling. actives 0.83% (n = 260,000). AID 940. P43116. induction, % at 25 µM. EP2-expressing cells, cAMP HTRF FRET, PGE2 co-stimulation;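 active = compounds whose cAMP rise, as percent of the full-agonist control response, exceeds 60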;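 note: rat C6 glioma line stably carrying human EP2 under a CMV promoter; the protocol text gives 20 µM as final concentration; 100% = response of wells given 1 µM PGE2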
NPY Y1 blocker = NPY-Y1 (human) receptor antagonism | P25929 | HEK293-CNG Y1 cells, membrane potential fluorescence; NPY at EC95, then isoproterenol | inhibition, % at 3.6 µM | actives 1% (n = 200,000) | AID 1040;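 active = inhibition above the campaign mean inhibition of all tested compounds plus 3 SD, cut at about 20% in these data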;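 note: 0% = DMSO wells given NPY plus isoproterenol and 100% = isoproterenol alone without NPY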
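System: HEK293 cells with Y1 receptor plus CNG channel / Probe or stimulus: NPY 25 nM then isoproterenol 1 µM plus Ro 20-1724 25 µM / Compound: one concentration, 3.6 µM, in 0.4% DMSO / Schedule: compound incubation 1 h at room temperature, readout 45 min post-stimulation / Measured by: membrane potential fluorescence / Read-out: % inhibition of NPY effect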
NPY2 pot ag = human NPY-Y2 potentiation or agonism, primary screen; AID 1359; activation, % at 3.6 µM; cells expressing NPY-Y2, potentiator/agonist read-out; actives 0.45% (n = 220,000); P49146; in the data active = activation above about 27%;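 note: cells stimulated with NPY near EC25 plus isoproterenol at EC100; 0% = vehicle plus submaximal agonist and 100% = vehicle plus saturating agonist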
NPY-Y1 PAM-ag = human NPY-Y1 potentiation or agonism, primary screen | P25929 | NPY-Y1 expressing cells, potentiator/agonist activation | activation, % at 3.6 µM | actives 0.37% (n = 220,000) | AID 1304; in the data active = activation above about 33%, passing the limit was not always enough;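 note: cells stimulated with NPY at EC10 then isoproterenol at EC100; 0% = low agonist plus stimulus and 100% = saturating agonist plus stimulus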
NPY1 antag conf = human NPY-Y1 antagonism, confirmation | shares compounds with NPY Y1 blocker | HEK293-CNG NPY-Y1, membrane potential fluorescence, cAMP; NPY challenge against isoproterenol-raised cAMP | inhibition, % at 3.6 µM | actives 21% (n = 1,200); in the data active = inhibition above about 20%;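 note: 0% = vehicle with agonist plus stimulus and 100% = stimulus alone without agonist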
NPY-Y2 antag ct = antagonizes human NPY-Y2, counter-screen to NPY-Y1 antagonists; shares compounds with NPY Y1 blocker; HEK293 NPY-Y2 CNG membrane potential fluorescence, antagonism; cells given NPY, then isoproterenol; inhibition, % at 3.6 µM; actives 28% (n = 1,200); AID 1255;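 note: 0% = DMSO with agonist challenge and 100% = reference antagonist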
An asterisk follows results filed as active. Cut-off read from the data, not from the text of the source, unless noted: active = inhibition above about 17%; inactive = the rest.

COc1ccc(Cc2nnc(NC(=O)c3c(Cl)cccc3Cl)s2)cc1OC was read as PGE2 EP2 inh 12.5 and EP2 mod 5.6.
Screening OCC1(CCc2ccccc2)CCN(Cc2cc(F)ccc2-n2cccn2)CC1 returned PGE2 EP2 inh 15.5, EP2 mod -32.0, NPY Y1 blocker 23.4*, NPY2 pot ag -20.4, NPY-Y1 PAM-ag -12.2, NPY1 antag conf 13.8 and NPY-Y2 antag ct 11.1.
For Cc1ccccc1OCC(=O)Nc1ccc2c(c1)OCCO2 the results were PGE2 EP2 inh 5.0, EP2 mod -6.3, NPY2 pot ag -6.8 and NPY-Y1 PAM-ag -2.4.
For Cc1ccc(-c2nnc(N3CCC(C)CC3)c3ccccc23)cc1C the results were PGE2 EP2 inh 8.8, EP2 mod 30.5, NPY Y1 blocker 26.3*, NPY2 pot ag -10.3, NPY-Y1 PAM-ag -24.9, NPY1 antag conf 9.1 and NPY-Y2 antag ct 14.4.
`Fc1ccc(C(c2nnnn2Cc2ccco2)N2CCN(C3CCCCC3)CC2)cc1` (centres undefined) gave NPY-Y2 antag 13.1, PGE2 EP2 inh 21.3, EP2 mod 9.0, NPY Y1 blocker 28.9*, NPY2 pot ag -4.3, NPY-Y1 PAM-ag -24.1, NPY1 antag conf 13.1 and NPY-Y2 antag ct 10.3.
For Cc1cc(S(=O)(=O)N2CCN(c3c(C)cccc3C)CC2)ccc1F the results were NPY-Y2 antag 14.4, PGE2 EP2 inh 1.8, EP2 mod 18.5, NPY Y1 blocker 21.0*, NPY2 pot ag -13.0, NPY-Y1 PAM-ag -50.4, NPY1 antag conf 8.7 and NPY-Y2 antag ct 11.6.
Screening CCCC(c1nnnn1C1CCCC1)N(Cc1ccco1)Cc1cc2cccc(C)c2[nH]c1=O (centres undefined) returned PGE2 EP2 inh 9.1 and EP2 mod 58.4.
For Cc1nc(N2CCCCC2)c2c(C)c(C(=O)Nc3ccccc3C(F)(F)F)sc2n1 the results were PGE2 EP2 inh 9.2, EP2 mod 17.2, NPY Y1 blocker 26.9*, NPY2 pot ag -37.2, NPY-Y1 PAM-ag -47.5, NPY1 antag conf 22.3* and NPY-Y2 antag ct 14.7.
For CCOC(=O)c1c(CNCCN(CC)CC)n(C)c2cc(Br)c(OC)cc12 the results were NPY-Y2 antag 12.8, PGE2 EP2 inh 16.8, EP2 mod -11.2, NPY Y1 blocker 26.8*, NPY2 pot ag -26.9, NPY-Y1 PAM-ag -17.5, NPY1 antag conf 11.4 and NPY-Y2 antag ct 15.2.
Screening CC(C)N(CCNCC(O)COc1ccc(C(C)(C)c2ccccc2)cc1)C(C)C (centres undefined) returned PGE2 EP2 inh 8.1, EP2 mod -29.8, NPY Y1 blocker 24.8*, NPY2 pot ag -6.2, NPY-Y1 PAM-ag -22.2, NPY1 antag conf 14.0 and NPY-Y2 antag ct 26.4*.
Screening O=C(NC1CCCC1)C(c1ccco1)N(Cc1ccccc1)C(=O)c1csnn1 (centres undefined) returned NPY-Y2 antag 14.3, PGE2 EP2 inh 1.7, EP2 mod -4.9, NPY Y1 blocker 30.3*, NPY2 pot ag -1.3, NPY-Y1 PAM-ag 0.1, NPY1 antag conf 3.7 and NPY-Y2 antag ct 4.6.
Screening Cc1ccc(OCC(=O)Nc2sc3c(c2C#N)CC(C)(C)NC3(C)C)cc1 returned PGE2 EP2 inh 9.9, EP2 mod -71.8, NPY Y1 blocker 22.3*, NPY2 pot ag -24.4, NPY-Y1 PAM-ag -37.8, NPY1 antag conf 13.5 and NPY-Y2 antag ct 6.4.
Screening CCOC(=O)CSCC(=O)N1N=C(c2cccs2)CC1c1ccc(F)cc1 (centres undefined) returned NPY-Y2 antag 3.8, PGE2 EP2 inh 5.4, EP2 mod 24.7, NPY Y1 blocker -1.5, NPY2 pot ag 1.4 and NPY-Y1 PAM-ag 5.5.
`COc1ccc(C(=O)[C@H]2CCCN(C(=O)c3cc(-c4cccs4)[nH]n3)C2)cc1` gave PGE2 EP2 inh 7.9 and EP2 mod -79.8.
`Cc1ccc(NC(=O)/C=C/c2cccc(C(F)(F)F)c2)cc1` gave NPY-Y2 antag 5.0, PGE2 EP2 inh 13.2, EP2 mod 11.7, NPY Y1 blocker -1.2, NPY2 pot ag -10.8 and NPY-Y1 PAM-ag -16.3.
CCN(c1ccccc1)S(=O)(=O)c1ccc(F)c(C(=O)O)c1 was read as NPY-Y2 antag 1.3, PGE2 EP2 inh 5.2, EP2 mod 9.0, NPY Y1 blocker 11.0, NPY2 pot ag 3.0 and NPY-Y1 PAM-ag 6.8.
Screening CCn1c(COc2cccc(C)c2C)nnc1SCC(=O)N1CCOCC1 returned PGE2 EP2 inh 7.4 and EP2 mod -6.8.
For COc1cc(C=O)ccc1OCCOCCOc1ccccc1Cl the results were NPY-Y2 antag 2.0, EP2 mod 2.9, NPY Y1 blocker 20.5*, NPY2 pot ag 1.9, NPY-Y1 PAM-ag -7.5, NPY1 antag conf 2.9 and NPY-Y2 antag ct 3.9.
`COc1cccc(-c2nn(-c3ccccc3)cc2CN(C)Cc2c(C)nc3ccccn23)c1` gave PGE2 EP2 inh 12.1, EP2 mod 7.2, NPY Y1 blocker 23.2*, NPY2 pot ag -17.9, NPY-Y1 PAM-ag -55.4, NPY1 antag conf 12.0 and NPY-Y2 antag ct 15.9.
CCN(CC)C(=O)N1CCN(C(=O)c2ccccc2)CC1 was read as PGE2 EP2 inh 10.1 and EP2 mod 4.8.
`Clc1ccc(-n2cccc2CN2CCc3c([nH]c4ccccc34)C2c2ccccn2)nc1` (centres undefined) gave PGE2 EP2 inh 6.0, EP2 mod -11.2, NPY Y1 blocker 25.7*, NPY2 pot ag -13.3, NPY-Y1 PAM-ag -17.0, NPY1 antag conf 6.0 and NPY-Y2 antag ct 9.4.
CCn1nc(CC(=O)Nc2nnc(CC(=O)N3CCCC3)s2)c2ccccc2c1=O was read as NPY-Y2 antag 4.3, PGE2 EP2 inh 15.7, EP2 mod 19.5, NPY Y1 blocker 20.4*, NPY2 pot ag -20.2, NPY-Y1 PAM-ag -17.6, NPY1 antag conf -0.7 and NPY-Y2 antag ct 4.2.
`O=C(CCN1C(=O)/C(=C/c2cccs2)SC1=S)NNC(=O)c1ccncc1` gave PGE2 EP2 inh 12.5 and EP2 mod -55.6.
Screening CCN(CC)CCN(Cc1cc2cc(C)cc(C)c2[nH]c1=O)C(=S)NCc1ccco1 returned NPY-Y2 antag 10.9, PGE2 EP2 inh 12.2, EP2 mod 8.0, NPY Y1 blocker 21.0*, NPY2 pot ag -20.5, NPY-Y1 PAM-ag -81.1, NPY1 antag conf 13.6 and NPY-Y2 antag ct 14.3.
